# Screening results: PubChem BioAssay, several laboratories
# STAT3 blocker – IL-6 driven STAT3 reporter inhibitors, primary screen, U3A cells, luciferase, luminescence, MLSCN library | inhibition, % at 5.5 µM | 190,000 tested, 0.89% active | IL-6 STAT3-luciferase reporter; host cell line lacks STAT1;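 active = inhibition above the mean inhibition across all screened compounds plus 3 SD, cut at about 44% in these data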;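 note: 0% = DMSO only wells and 100% = 100 µM nifuroxazide control wells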
# STAT1 act-1 – STAT1 signaling activators, primary screen, cell-based, HTS, luciferase reporter; NIH 3T3 STAT1-luciferase reporter, IFN-gamma, luminescence; 100% = IFN-gamma alone, no compound; 200,000 tested, 2.6% active; activation (% of control), % at 5.5 µM;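 active = activation above the screen-wide mean activation plus 3 SD, cut at about 130% in these data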;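 note: raw ratio to IFN-gamma control signal so 100% means no change and 0% no light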
# NF-kB neuron act – activators of NF-kB expression in neurons, primary screen, cell-based, HTS | human neuronal cells, NF-kB reporter expression; hits give high values | fold change at 12.5 µM | 190,000 tested, 1.6% active | AID 1239, 2008; in the data active = fold change above about 3.3
# APP 5'UTR act – activators of APP 5'UTR luciferase reporter, primary screen, SH-SY5Y cells; SH-SY5Y APP 5'UTR luciferase reporter, luminescence; zero percent = DMSO vehicle wells; activation, % at 2 µM; 190,000 tested, 1% active;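 active = activation above a set limit, based on mean plus 3 SD of controls, cut at about 140% in these data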
# STAT1 blocker – STAT1 signaling inhibitors, primary screen, cell-based, HTS, luciferase reporter; NIH 3T3 STAT1-luciferase reporter, IFN-gamma, luminescence; inhibition, % at 5.5 µM; 200,000 tested, 0.35% active; AID 920, 2007;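 active = inhibition above a set limit, the mean inhibition across all tested compounds plus 3 SD, cut at about 34% in these data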;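 note: 0% = IFN-gamma with DMSO and 100% = IFN-gamma with 300 µM nifuroxazide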
# STAT3 act-1 – IL-6 driven STAT3 reporter potentiators, primary screen, U3A cells, luciferase, luminescence, MLSCN library; 190,000 tested, 0.91% active; IL-6 STAT3-luciferase reporter; 100% = signal with IL-6 EC80 alone; activation (% of control), % at 5.6 µM;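 active = activation above the screen-wide mean of compound activation plus 3 SD, cut at about 130% in these data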;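 note: 0% = background luminescence of wells with medium and substrate only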
#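 Test system: STAT3-luciferase reporter U3A cells; Detection: reporter luminescence signal; Times: 1 h compound pre-exposure, 6 h IL-6 stimulation, 37 °C; Benchmarks: IL-6-only high control; Also added: IL-6 stimulus at 33 ng/mL final.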
# STAT3 act-2 – STAT3 reporter potentiators, retest of hits, confirmation, U3A cells, luciferase, luminescence; 1,200 tested, 64% active; potentiation (% of control), % at 5.7 µM; shares compounds with STAT3 act-1; AID 1267, 2008; IL-6 potentiation; U3A cells lack STAT1; 100 means same as IL-6 alone;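 active = percent activation of the STAT3 luciferase reporter above a set limit taken from the earlier primary screen, cut at about 130% in these data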;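 note: 0% = background signal of medium plus substrate and 100% = median of IL-6 with DMSO wells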
# NFkB act STAT3ct – NF-kB reporter activators in human cells, counter-screen for STAT3 activator project; AID 1309, 2008; 1,200 tested, 11% active; shares compounds with STAT3 act-1; activation (% of control), % at 5.7 µM; NF-kappaB reporter activation; in the data active = activation above about 120%;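 note: reporter induced by TNF-alpha stimulation; 100% = median of stimulated DMSO wells and 0% = no signal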
# STAT1 act-2 – STAT1 reporter activators, IFN-gamma induced, counter-screen for STAT3 activator project, cell-based, NIH 3T3, luciferase luminescence. shares compounds with STAT3 act-1. AID 1318, 2008. NIH 3T3 STAT1-luciferase reporter. 1,200 tested, 13% active. activation (% of control), % at 5.7 µM;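 active = activation above the solvent-only control well mean plus 3 SD, set per screening run, cut at about 120% in these data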;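 note: 100% = IFN-gamma with DMSO median signal so 100% means no change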
# The depositor's hits bear a star; . = not tested or not shown. An excerpt weighted towards active compounds, which were near 5.1% of everything screened.
SMILES,STAT3 blocker,STAT1 act-1,NF-kB neuron act,APP 5'UTR act,STAT1 blocker,STAT3 act-1,STAT3 act-2,NFkB act STAT3ct,STAT1 act-2
CC(C)CNC(=O)NC(=O)COC(=O)Cn1cnc2ccccc2c1=O,-1,105,.,-14,-7,105,.,.,.
C#CCOCCOCCOCCNc1nc(N2CCN(C(=O)[C@H](Cc3cc4ccccc4[nH]3)n3cc([C@@H](N)C(C)CC)nn3)CC2)nc(N2CCN(C(=O)[C@H](Cc3cc4ccccc4[nH]3)n3cc([C@@H](N)CC(C)C)nn3)CC2)n1 (stereo partly specified),.,103,1.3,33,-2,.,.,.,.
S=C1NC2(CCCCC2)Nc2ccccc21,-42,90,0.98,-18,9,138*,121,96,92
Cc1nn(CCC(=O)NNC(=S)Nc2ccc([N+](=O)[O-])cc2)c(C)c1[N+](=O)[O-],-47,95,1.3,-5,4,140*,136*,104,102
O=C(Nc1ccncc1)C1CCN(S(=O)(=O)c2cccs2)CC1,5,90,1,0,10,98,.,.,.
COc1cccc(-c2cc(=O)c3cc(NC(=O)c4ccc(N(C)C)cc4)ccc3[nH]2)c1,-49,103,0.93,-92,-3,139*,112,161*,106
Nn1cnnc1N/N=C\c1ccc(-c2ccccc2[N+](=O)[O-])o1,-50,118,0.68,13,-21,147*,105,104,101
CN(C)[C@@H]1CCC[C@@H]1OC(=O)C(c1ccccc1)c1ccccc1,3,95,1.2,-6,6,99,.,.,.
COc1ccc(S(=O)(=O)Nc2c(C(=O)O)[nH]c3ccccc23)c(OC)c1,-73,97,0.95,-2,3,166*,159*,105,100
CC(=O)N1CCC(=NNc2nc3ccccc3[nH]2)CC1,-55,127,0.9,124,-29,143*,144*,112,110
COc1ccc(-n2c(-c3ccc(Br)cc3)c[n+]3c2CCC3)cc1,22,79,0.9,-7,21,83,.,.,.
O=C(Cn1c(C(F)(F)F)nc2ccccc21)OCC(=O)c1c[nH]c2ccccc12,-44,94,0.83,18,6,138*,112,97,93
COc1cccc(CC2(CO)CCCN(Cc3ccc(CN4CCCCC4)s3)C2)c1 (stereo unspecified),1,94,0.79,4,5,103,.,.,.
N#Cc1sc2nc(-c3ccccc3)cc(C(F)(F)F)c2c1N,-36,95,1.1,-5,5,148*,155*,104,112
Cc1cc(Nc2ccc3c(c2)OCCO3)c2cc(Cl)ccc2n1,8,102,0.95,18,-3,94,.,.,.
CCn1c(C)c(C(C)=O)cc(C#N)c1=O,8,99,1.3,-6,0,97,.,.,.
COc1ccc(NC(=O)c2sc(SCc3ccccc3)nc2N)cc1,10,108,1,5,-9,95,.,.,.
CCCCCCOc1ccc(N2C(=O)CC(N(CCc3ccc(S(N)(=O)=O)cc3)C(C)=O)C2=O)cc1 (stereo unspecified),10,98,.,-10,2,96,.,.,.
O=C(CSc1ncn[nH]1)NCCC(c1ccccc1)c1ccccc1,-3,100,0.92,8,0,105,.,.,.
CC(=O)NCCC(=O)N1CCc2c([nH]c3ccccc23)C1c1cccc(Cl)c1 (stereo unspecified),-55,103,0.84,2,-6,150*,143*,101,91
COCCn1c(C)cc(C(=O)COc2ncnc3ccc(Br)cc23)c1C,-9,95,1.1,0,3,109,.,.,.
Cn1nc(-c2ccc(Cl)cc2)c2cc(C(=O)NC3CC3)sc21,-86,101,0.93,3,-1,174*,185*,123*,135*
CCC(C)NC(=O)C(NS(=O)(=O)c1cccc2nsnc12)c1ccccc1 (stereo unspecified),-39,99,1.1,-6,1,139*,96,115,117
Cc1ccc(S(=O)(=O)Nc2ccc(O)c(Sc3ncn[nH]3)c2)cc1,2,97,0.9,2,2,99,.,.,.
CC(C)Cc1cc(C(=O)Nc2cc(C(F)(F)F)ccc2Cl)no1,-42,98,1.1,17,3,143*,125,97,96
SMILES,STAT3 blocker,STAT1 act-1,NF-kB neuron act,APP 5'UTR act,STAT1 blocker,STAT3 act-1,STAT3 act-2,NFkB act STAT3ct,STAT1 act-2
CC1(C)C2CCC1(CS(=O)(=O)Nc1ccc(S(=O)(=O)N3CCCCC3)cc1)C(=O)C2 (stereo unspecified),-2,98,0.8,0,2,101,.,.,.
O=C(O)c1[nH]c2ccccc2c1NS(=O)(=O)Cc1ccccc1,-57,101,0.89,0,-1,155*,165*,103,94
Cc1ccc(-n2[nH]c(C)c(/C=C3/C=Nc4ccccc43)c2=O)cc1C,-54,99,1.3,-11,1,149*,138*,109,111
Cc1ccc(-n2nc(C)c3c2OC(N)=C(C#N)C3c2ccoc2)cc1 (stereo unspecified),-85,95,0.81,2,6,177*,153*,104,91
COc1ccc(S(=O)(=O)N2CCN(c3nc4ccccc4nc3-n3nc(C)cc3C)CC2)cc1,1,105,1.6,-2,-5,98,.,.,.
Cc1ccc(NC(=O)c2cc(N3CCOCC3)nc3ccccc23)cc1,-54,97,0.66,3,3,153*,146*,102,97
O=C(NCc1ccccc1)c1cccc(COc2ccc(Cl)cc2)c1,5,124,2,77,-26,101,.,.,.
O=C(O)c1ccc(CNC(=O)c2ccc(C(F)(F)F)cc2)cc1,-50,109,1.2,3,-10,149*,168*,104,105
CCN1CCN(C(=O)c2cc3c(-c4ccc(Cl)cc4)nn(C)c3s2)CC1,-51,89,0.73,-17,12,152*,134*,97,91
COc1ccc(-n2nnnc2SCc2nc3ccccc3s2)cc1,-49,120,2.5,58,-22,146*,138*,125*,142*
CC(=O)NC(CCS(C)(=O)=O)C(=O)N1CCc2ccccc21 (stereo unspecified),-41,106,1.3,-9,-6,137*,116,102,100
CC(=O)Nc1cccc(NC(=O)CSc2ccc(-c3cccnc3)nn2)c1,-51,105,1.4,-2,-5,140*,115,98,106
